Results collected from several papers.
Compare with care: the assays were run in different laboratories. In brackets after ≈: the same amount, converted by molar mass.
Organism: Nakaseomyces glabratus

COc1cccc(-n2cc(Cn3c(C(=O)O)nc4ccccc4c3=O)nn2)c1 — IC50 (microbial growth, broth dilution; ATCC90030; 24 h): 453 µg/mL
CCCCOc1c(OC)cc(NC(C)CCCN)c2nc(C(C)(C)C)cc(C)c12 (stereo not drawn) — MIC (microbial growth, broth dilution; ATCC90030): > 20 µg/mL
CCOC(=O)c1nc2ccccc2c(=O)n1Cc1cn(-c2ccccc2Cl)nn1 — IC50 (microbial growth, broth dilution; ATCC90030; 24 h): 183 µg/mL
C[C@@H]1[C@H](O)[C@@H](C)/C=C/C=C/C=C/C=C/C=C/C=C/C=C/[C@H](O[C@@H]2O[C@H](C)[C@@H](O)[C@H](N)[C@@H]2O)C[C@@H]2O[C@](O)(C[C@@H](O)C[C@@H](O)[C@H](O)CC[C@@H](O)C[C@@H](O)CC(=O)O[C@H]1C)C[C@H](O)[C@H]2C(=O)O — IC50 (microbial growth; ATCC90030): 390 nM
CCCCCCCCOc1c(OC)cc(NC(C)CCCNC(=O)C2CCCN2)c2nc(C(C)(C)C)ccc12 (stereo not drawn) — MFC (microbial killing; ATCC90030): 20 µg/mL (≈ 37 µM)
CCCCCCCCCCCN1CCN(CC(O)(Cn2cncn2)c2ccc(F)cc2F)CC1 (stereo not drawn) — MIC (microbial growth, broth dilution; ATCC2001; 48 h): 3.9 µg/mL (≈ 8.17 µM)
COc1ccc(-n2cc(Cn3c(C(=O)O)nc4ccccc4c3=O)nn2)cc1 — IC50 (microbial growth, broth dilution; ATCC90030; 24 h): 718 µg/mL
CCCCCCOc1c(OC)cc(NC(C)CCCN)c2nc(C(C)(C)C)ccc12 (stereo not drawn) — MIC (microbial growth, broth dilution; ATCC90030): 20 µg/mL (≈ 48.1 µM)
OC(CN1CCOCC1)(Cn1cncn1)c1ccc(F)cc1F (stereo not drawn) — MIC (microbial growth, broth dilution; ATCC2001; 48 h): 31.3 µg/mL (≈ 96.5 µM)
